Data on 7 compounds can be found in ChEMBL document CHEMBL1949545, “Synthesis and evaluation of malonate-based inhibitors of phosphosugar-metabolizing enzymes: class II fructose-1,6-bis-phosphate aldolases, type I phosphomannose isomerase, and phosphoglucose isomerase” (Bioorg Med Chem, 2012).

Active and inactive are the calls of the source. No cut-off for these calls is given here.

Assay [1] is described as follows: Inhibition of yeast PGI. Also on record: species or system Saccharomyces cerevisiae.
The nature of assay [2]: Inhibition of Escherichia coli PMI.
Assay [3] addresses T1, Fructose-bisphosphate aldolase A (Oryctolagus cuniculus, UniProt P00883).
T1 sequence (P00883 whole entry): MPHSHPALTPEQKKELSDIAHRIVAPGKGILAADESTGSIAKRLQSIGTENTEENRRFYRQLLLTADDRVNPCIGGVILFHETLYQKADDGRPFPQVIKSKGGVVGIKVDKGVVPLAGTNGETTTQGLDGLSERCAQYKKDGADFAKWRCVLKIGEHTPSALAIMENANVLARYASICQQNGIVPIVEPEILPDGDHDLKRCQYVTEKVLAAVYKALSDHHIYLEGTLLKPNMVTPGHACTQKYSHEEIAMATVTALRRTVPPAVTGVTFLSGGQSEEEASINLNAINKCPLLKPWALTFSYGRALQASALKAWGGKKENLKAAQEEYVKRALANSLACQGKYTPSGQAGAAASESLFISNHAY
Description: Inhibition of rabbit muscle FBA-1.

Assay [4] in a line: Inhibition of Candida albicans FBA-2.
Assay [5] is described as follows: Inhibition of Helicobacter pylori FBA-2.
Assay [6] can be described thus: Inhibition of Mycobacterium tuberculosis FBA-2.
Assay [7] is described as follows: Inhibition of Yersinia pestis FBA-2.
For assay [8], the system named is Mycobacterium tuberculosis. The assay is described as follows: Antimicrobial activity against Mycobacterium tuberculosis at 1 mM. The class given is functional, organism-based.
In a further assay the test system is Yersinia pestis. The assay is described as follows: Antimicrobial activity against Yersinia pestis at 1 mM. The class given is functional, organism-based.
Another assay deals with Candida albicans. The assay is described as follows: Antimicrobial activity against Candida albicans at 1 mM. The class given is functional, organism-based. An outline of the steps: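 Growth inhibition was tested in cultivated microbial cultures at concentrations up to 1 mM.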

Take `NO.O=C(O)C(C[C@@H](O)[C@@H](O)[C@H](O)C(=O)NO)C(=O)O`: 2290 µM corresponded to half-maximal inhibition in [1] (IC50). Moreover, in assay [2], the inhibition constant (Ki) was found to be 162 µM.

For the compound `O=C(CO)N(O)CCCCOP(=O)(O)O`, the Ki was more than 1000 µM in assay [3]; 0.76 µM in assay [4]; 1.2 µM in [5]; 0.175 µM in assay [6]; 0.08 µM in assay [7].

Take `O=C(NO)[C@@H](O)[C@H](O)[C@H](O)COP(=O)(O)O`: the Ki is 0.23 µM in [1] and 0.08 µM in assay [2].

On to `O=C(NO)[C@@H](O)[C@H](O)[C@H](O)CO`, for which the values for the 50% inhibitory concentration (IC50) in assay [1] and in assay [2] were 5540 µM and 10000 µM, respectively.

`O=C(COP(=O)(O)O)N(O)CCCCOP(=O)(O)O`: the outcome (in [8]; in the assay on Yersinia pestis; in the assay on Candida albicans) was inactive.

As for `O=C(O)C(CCCCN(O)C(=O)COP(=O)(O)O)C(=O)O`, the Ki in assay [3] was determined as 257 µM; in assay [4], 0.05 µM; in [5], 0.04 µM; in assay [6], 0.004 µM; in assay [7], 0.008 µM. The result (in [8]; with Yersinia pestis; in the assay with Candida albicans) was inactive.

Consider `O=C(O)C(CC(=O)N(O)CCCCOP(=O)(O)O)C(=O)O`, for which the Ki in assay [3] came out at 500 µM; in [4], 2300 µM; in assay [5] it was 250 µM; in assay [6], 500 µM; in assay [7] it was 1500 µM. Also, the result (in assay [8]; with Yersinia pestis; with Candida albicans) was inactive.

A word on the IC50: it is the concentration needed to halve the response being measured. By Ki is commonly meant the dissociation constant of the complex between target and ligand, obtained from inhibition or displacement. Read a low Ki as higher affinity.
